Data: ChEMBL document CHEMBL1153509, “2-O-beta-d-glucopyranosyl-sn-glycerol based analogues of sulfoquinovosyldiacylglycerols (SQDG) and their role in inhibiting Epstein-Barr virus early antigen activation” (Bioorg Med Chem, 2009)

Legend:
Raji [1] = experiment: Inhibition of 12-O-tetradecanoylphorbol-13-acetate-induced EBV-early antigen activation in human Raji cells assessed as early antigen induction at 100 molar ratio after 48 hrs by conventional indirect immunofluorescence technique relative to TPA; type: cell-based; set-up: scale not given: the % may be the effect or the level left; conditions: human gammaherpesvirus 4
How it was run: (§1)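 Raji cells (1×10^6/mL, RPMI 1640 plus 10% FCS) were incubated at 37 °C for 48 h in medium with 4 mM n-butyric acid, 32 pmol TPA in DMSO and test compound in DMSO, dosed as mol ratio to TPA. EA was detected by indirect immunofluorescence using high-titer EBV-positive NPC patient sera and FITC anti-human IgG, counting at least 500 cells. Runs were in triplicate. Results are expressed as % of the butyric acid plus TPA control (100%).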

[2] = Inhibition of 12-O-tetradecanoylphorbol-13-acetate-induced EBV-early antigen activation in human Raji cells assessed per TPA after 48 hrs by conventional indirect immunofluorescence technique; type: cell-based, human gammaherpesvirus 4
How it was run: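 Raji cells (1×10^6/mL) were treated at 37 °C for 48 h with 4 mM n-butyric acid, 32 pmol TPA and test compound in DMSO. EA-positive cells were scored by indirect immunofluorescence (NPC patient sera, FITC anti-human IgG), at least 500 cells per run, in triplicate. IC50 was given as the compound/TPA mol ratio inhibiting 50% of the TPA-activated positive control.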

Raji [3] = experiment: Inhibition of 12-O-tetradecanoylphorbol-13-acetate-induced EBV-early antigen activation in human Raji cells assessed as early antigen induction at 10 molar ratio after 48 hrs by conventional indirect immunofluorescence technique relative to TPA; type: cell-based; set-up: scale not given: the % may be the effect or the level left; conditions: human gammaherpesvirus 4; how it was run: as §1
Raji [4] = experiment: Inhibition of 12-O-tetradecanoylphorbol-13-acetate-induced EBV-early antigen activation in human Raji cells assessed as early antigen induction at 1000 molar ratio after 48 hrs by conventional indirect immunofluorescence technique relative to TPA; type: cell-based; set-up: scale not given: the % may be the effect or the level left; conditions: human gammaherpesvirus 4; how it was run: as §1
[5] = Cytotoxicity against human Raji cells assessed as cell viability at 100 molar ratio after 48 hrs by trypan blue staining method; type: cell-based; conditions: read-out: Activity
How it was run: (§2)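 Raji cells (1×10^6/mL) in RPMI 1640 with 10% fetal calf serum were incubated 48 h at 37 °C with 4 mM n-butyric acid, 32 pmol TPA in DMSO and test compound in DMSO. Compound doses were set as mol ratio to TPA. Viability was read by Trypan Blue staining 2 days after treatment.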

Raji [6] = experiment: Inhibition of 12-O-tetradecanoylphorbol-13-acetate-induced EBV-early antigen activation in human Raji cells assessed as early antigen induction at 500 molar ratio after 48 hrs by conventional indirect immunofluorescence technique relative to TPA; type: cell-based; set-up: scale not given: the % may be the effect or the level left; conditions: human gammaherpesvirus 4; how it was run: as §1
[7] = Cytotoxicity against human Raji cells assessed as cell viability at 10 molar ratio after 48 hrs by trypan blue staining method; type: cell-based; conditions: read-out: Activity; how it was run: as §2
[8] = Cytotoxicity against human Raji cells assessed as cell viability at 1000 molar ratio after 48 hrs by trypan blue staining method; type: cell-based; conditions: read-out: Activity; how it was run: as §2
[9] = Cytotoxicity against human Raji cells assessed as cell viability at 500 molar ratio after 48 hrs by trypan blue staining method; type: cell-based; conditions: read-out: Activity; how it was run: as §2

IC50 [2] | SMILES | Activity (Raji [1]) | Activity (Raji [3]) | Activity (Raji [4]) | viability at 48 h, 100 molar ratio [5] | Activity (Raji [6]) | viability at 48 h, 10 molar ratio [7] | viability at 48 h, 1000 molar ratio [8] | viability at 48 h, 500 molar ratio [9]
37.3 mol ratio/TPA | CCCCCC(=O)OC[C@H](CO)O[C@@H]1O[C@H](COC(=O)CCCCC)[C@@H](O)[C@H](O)[C@H]1O | 34.6% | 71.5% | 0% | 80% | 15.1% | 80% | 70% | 80%
539 mol ratio/TPA | CCCCCC(=O)OCC(COC(=O)CCCCC)O[C@@H]1O[C@H](CS(=O)(=O)[O-])[C@@H](O)[C@H](O)[C@H]1O.[Na+] | 84.3% | 100% | 20.3% | 80% | 60.5% | 80% | 50% | 70%
327 mol ratio/TPA | CCCCCC(=O)OCC(COC(=O)CCCCC)O[C@@H]1O[C@H](CO)[C@@H](O)[C@H](O)[C@H]1O | 76.9% | 100% | 9.3% | 80% | 46.8% | 80% | 60% | 70%

More lines, now with the values behind:

SMILES | IC50 [2] | Activity (Raji [1]) | Activity (Raji [3]) | Activity (Raji [4]) | viability at 48 h, 100 molar ratio [5] | Activity (Raji [6]) | viability at 48 h, 10 molar ratio [7] | viability at 48 h, 1000 molar ratio [8] | viability at 48 h, 500 molar ratio [9]
CCCCCCCCCCCC(=O)OCC(COC(=O)CCCCCCCCCCC)O[C@@H]1O[C@H](CS(=O)(=O)[O-])[C@@H](O)[C@H](O)[C@H]1O.[Na+] | 581 mol ratio/TPA | 85.2% | 100% | 23.4% | 80% | 62.6% | 80% | 50% | 70%
CCCCCCCCCCCC(=O)OCC(COC(=O)CCCCCCCCCCC)O[C@@H]1O[C@H](CO)[C@@H](O)[C@H](O)[C@H]1O | 402 mol ratio/TPA | 80.5% | 100% | 13% | 80% | 52.4% | 80% | 60% | 70%
CCCCCC(=O)OCCO[C@@H]1O[C@H](CO)[C@H](O)[C@H](O)[C@H]1O | 350 mol ratio/TPA | 78.5% | 100% | 6.7% | 80% | 49.5% | 80% | 70% | 80%
CCCCCCCCCCCCCCCCCC(=O)OCC(COC(=O)CCCCCCCCCCCCCCCCC)O[C@@H]1O[C@H](CS(=O)(=O)[O-])[C@@H](O)[C@H](O)[C@H]1O.[Na+] | 632 mol ratio/TPA | 87.4% | 100% | 25.1% | 80% | 65.1% | 80% | 50% | 70%
CCCCCCCCCCCCCCCCCC(=O)OCC(COC(=O)CCCCCCCCCCCCCCCCC)O[C@@H]1O[C@H](CO)[C@@H](O)[C@H](O)[C@H]1O | 484 mol ratio/TPA | 82.8% | 100% | 16.2% | 80% | 57.8% | 80% | 60% | 70%
